Hits are enriched below; roughly 2% of the tested compounds scored in any of these assays.
PABP FP inh – blocks human PABP binding to poly(A) RNA | P11940 | fluorescence polarization | inhibition, % at 35 µM | 290,000 tested, 1% active | AID 2014;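 note: calls also rest on retests at 20 µM and on dose response follow-up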
NS3 helicase inh – blocks Hepatitis C virus NS3 helicase unwinding. 290,000 tested, 0.56% active. NS3 helicase DNA unwinding, Cy5 molecular beacon fluorescence. inhibition, % at 10.9 µM;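 active = inhibition above the mean of all tested compounds plus 3 SD, set per campaign, cut at about 35% in these data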;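 note: 0% = DMSO wells and 100% = thioflavine S control wells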
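Assay system – hepatitis C virus NS3 helicase domain fragment enzyme · Buffer or medium – MOPS pH 6.5, MgCl2, DTT, Tween20, BSA · Reagent – Cy5/quencher beacon DNA duplex and ATP to start · Compound – single 10.9 µM dose · Timing – 1 h at 25 °C · Technique – Cy5 beacon fluorescence read at start and 1 h · Measure – % inhibition of unwinding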
core dimer inh – blocks dimerization of HCV core protein; TR-FRET GST/Flag-core106 dimerization, 1536-well; inhibition, % at 5 µM; 300,000 tested, 0.33% active;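 active = inhibition above the mean of all tested compounds plus 3 SD, set per screening campaign, cut at about 45% in these data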
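System: GST/Flag-tagged HCV core106 proteins. Incubation: compound-protein-antibody incubation 4 h at 22.5 °C. Technique: HTRF with 340 nm excitation, 617/671 nm emission. Medium: KF-containing HEPES buffer, pH 7.45, DTT, CHAPS, BSA. Read-out: inhibition (%) from 671 over 617 nm ratio. Also added: Eu(K)-anti-GST 90 ng/mL plus XL665-anti-Flag 1 µg/mL.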
FID counter – counter-screen for HCV NS3 helicase inhibitors: DNA intercalator displacement; inhibition, % at 7.9 µM; 290,000 tested, 0.17% active; DNA fluorescent intercalator displacement, fluorescence; in the data active = inhibition above about 37%;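 note: 0% = vehicle and 100% = reference compound; higher means more ethidium bromide displaced from hairpin DNA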
PABP1 MLLE inh – blocks PAM2 peptide binding to the PABP1 MLLE domain; P11940; GST-MLLE / FITC-PAM2 fluorescence polarization; inhibition, % at 20 µM; 360,000 tested, 0.36% active; in the data active = inhibition above about 35%, passing the limit was not always enough;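 note: plate controls were DMSO wells with GST-MLLE for no effect and wells lacking GST-MLLE protein for full effect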
eIF4H inh – inhibitors of RNA binding by human eIF4H. eIF4H fluorescence polarization binding assay. 290,000 tested, 0.94% active. inhibition, % at 35 µM. Q15056;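 note: calls also rest on retests at 20 µM and on dose response follow-up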
* marks the source's active call; other numbers are inactive results; u = inconclusive; x = no result given; + = active, no number. Unless noted, the rule behind the calls is not given here.

SMILES	PABP FP inh	NS3 helicase inh	core dimer inh	FID counter	PABP1 MLLE inh	eIF4H inh
CN1C(=O)C(C)(C)c2cc(S(=O)(=O)N(C)Cc3ccccc3)ccc21	-8.1	14.9	10.5	-33.5	-3.2	-3.1
CC(C)(C)c1nnc2sc(SC/C(O)=C(\C#N)c3nc4ccccc4[nH]3)nn2c1=O	14.4	1.0	59.9*	-5.9	-47.3	7.1
C=CCOc1ccc(C2OC34CCCCC3C(C#N)(C#N)C2(C#N)C(=N)O4)cc1 (centres undefined)	104.3*	-1.8	4.5	-1.6	81.0	83.9*
O=C(NCc1cccc(CNC(=O)C(=O)NCc2ccco2)c1)C(=O)NCc1ccco1	-4.7	-7.8	47.0*	-8.6	-7.9	54.9
O=c1cc(CN(Cc2ccccc2)Cc2ccccc2)c2c(ccc3ccccc32)o1	x	x	x	x	-30.2	x
O=C(NC1CCCCC1)c1nn2c(C(F)(F)F)cc(-c3ccco3)nc2c1Br	-1.9	2.5	20.0	-5.5	-9.8	9.8
CC(=O)Nc1ccc(S(=O)(=O)N2CCC(NC(=O)C(Cc3ccccc3F)NC(C)=O)CC2)cc1 (centres undefined)	15.2	-3.6	x	-10.3	1.7	-4.5
O=C1NC(=O)C(=C2CCOC2=O)N1	x	x	x	x	-9.4	x
CCN1C(=O)/C(=C2\Sc3ccccc3N2CC)OC1=S	-4.4	6.9	1.8	-2.9	46.4*	-0.7
O=C(O)c1ccc(-c2ccc(/C=N/Nc3ccc([N+](=O)[O-])cc3)o2)cc1	15.8	11.1	22.9	-12.5	-139.9	45.2
C/C(CC(=O)N1CCN(C=O)CC1)=N\NC(=O)c1ccc([N+](=O)[O-])cc1	-6.3	9.5	-7.7	0.9	0.9	-10.0
O=C(N/N=C/C=C/c1ccco1)c1cnccn1	44.9	32.2	-1.1	-9.4	14.5	74.0
CO/N=C\Cc1oc(=O)c(NC(=O)c2ccccc2)cc1C(=O)OC	107.8*	2.8	3.5	-5.2	-1.4	80.8*
CCCCNC(=O)c1ccc2nc(-c3ccco3)c(-c3ccco3)nc2c1	+	19.8	49.7*	-9.1	19.6	93.9*
COC(=O)C1=C(O)/C(=C\c2sccc2C)N=C1C	4.9*	9.5	-22.9	-3.9	1.4	64.7*
CCSc1nc2sc3c(c2c(=O)[nH]1)CCc1ccccc1-3	1.1	8.2	10.8	-4.4	-1.5	1.3
COc1ccc2cc3c(N)nn(C(=O)c4cccc([N+](=O)[O-])c4)c3nc2c1	3.3	4.2	58.3*	-0.2	-47.3	10.5
CCCCn1c(N)c(N(CC(C)C)C(=O)CSCc2ccc(Cl)c(Cl)c2)c(=O)[nH]c1=O	x	x	0.7	x	-1.2	x
O=C(Cc1ccc2c(c1)CCCC2)Nc1ccccc1Br	1.1	-2.7	7.6	-10.9	38.5*	-8.4
CSc1nc(N(CCO)CCO)c2sc3nc(-c4ccco4)c4c(c3c2n1)CCC4	90.9*	32.2	x	-21.7	30.8	89.3*
CCN(CC(=O)Nc1ccccc1OC)C(=O)CN1C(=O)NC(C)(c2ccc3ccccc3c2)C1=O (centres undefined)	x	x	x	x	-13.4	x
COc1ccccc1N=c1oc2c(OC)cccc2cc1C(=O)NCc1ccco1	26.1	7.9	5.0	1.7	-11.3	14.8
CCOC(=O)c1cnc(-n2nc(C)cc2C)[nH]c1=O	5.8	-3.8	0.2	-20.5	3.8	-6.6
Oc1c(C(c2ccco2)N2CCOCC2)sc2ncnn12 (centres undefined)	123.7*	-0.3	10.9	-4.1	8.5	129.9
COc1cc2c(C#N)c(N3CCCCC3)nc(N)c2c(N)n1	101.5*	12.3	18.7	-2.3	-12.4	90.9*
Cc1ccc(C(C(=O)NC2CCCCC2)N(Cc2ccccc2)C(=O)Cc2c[nH]c3ccccc23)o1 (centres undefined)	5.2	-10.2	17.5	-29.8	3.4	-5.0
Cc1cc(C)nc(N/N=C/c2cc3c(cc2[N+](=O)[O-])OCO3)n1	11.2*	-2.4	-9.8	1.1	8.2	54.8*
OCC1CCCN(C(=S)Nc2ccc(Nc3ccccc3)cc2)C1 (centres undefined)	52.9*	-15.0	-14.3	6.8	-89.7	u

High-throughput results from PubChem.
